Measurements from ChEMBL document CHEMBL3588757, “Structure-based design, synthesis and biological testing of piperazine-linked bis-epipodophyllotoxin etoposide analogs” (Bioorg Med Chem, 2015).

Legend:
Format in all cases: functional
NCI-H460 = experiment: Cytotoxicity against human NCI-H460 cells assessed as cell growth at 0.05 uM by SRB assay; details: read-out: Activity
PC-3 [1] = experiment: Cytotoxicity against human PC3 cells by SRB assay
Procedure, shortened: (§1)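 NCI-60 panel screen; 5-dose testing giving GI50 per cell line, plus a single 10 µM one-dose test. Method details not given beyond the NCI screen.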

LOX IMVI = experiment: Cytotoxicity against human LOXIMVI cells by SRB assay; procedure, shortened: as §1
786-0 = experiment: Cytotoxicity against human 786-0 cells assessed as cell growth at 0.005 uM by SRB assay; details: read-out: Activity
OVCAR-3 = experiment: Cytotoxicity against human OVCAR3 cells assessed as cell growth at 50 uM by SRB assay; details: read-out: Activity
SR = experiment: Cytotoxicity against human SR cells by SRB assay; procedure, shortened: as §1
NCI-H522 [2] = experiment: Cytotoxicity against human NCI-H522 cells assessed as cell growth at 0.005 uM by SRB assay; details: read-out: Activity
NCI-H522 [3] = experiment: Cytotoxicity against human NCI-H522 cells by SRB assay; procedure, shortened: as §1
HOP-92 = experiment: Cytotoxicity against human HOP92 cells assessed as cell growth at 0.05 uM by SRB assay; details: read-out: Activity
Procedure, shortened: (§2)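 Measured in the NCI-60 human tumour cell line panel using five-dose testing. Growth was recorded at each dose for each cell line, and a GI50 was derived for each line.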

CAKI-1 = experiment: Cytotoxicity against human Caki1 cells assessed as cell growth at 50 uM by SRB assay; details: read-out: Activity
SK-MEL-2 = experiment: Cytotoxicity against human SK-MEL-2 cells by SRB assay; procedure, shortened: as §1
[4] = Cytotoxicity against human NCI-ADR-RES cells assessed as cell growth at 0.05 uM by SRB assay; details: read-out: Activity
SW-620 [5] = experiment: Cytotoxicity against human SW620 cells assessed as cell growth at 0.5 uM by SRB assay; details: read-out: Activity
OVCAR-4 = experiment: Cytotoxicity against human OVCAR4 cells assessed as cell growth at 0.05 uM by SRB assay; details: read-out: Activity
MDA-MB-231 [6] = experiment: Cytotoxicity against human MDA-MB-231/ATCC cells assessed as cell growth at 0.005 uM by SRB assay; details: read-out: Activity
SNB-75 = experiment: Cytotoxicity against human SNB75 cells by SRB assay; procedure, shortened: as §1
HCC 2998 = experiment: Cytotoxicity against human HCC2998 cells assessed as cell growth at 0.005 uM by SRB assay; details: read-out: Activity; procedure, shortened: as §2
[7] = Cytotoxicity against human Hs578T cells assessed as cell growth at 0.05 uM by SRB assay; details: Hs-578T, read-out: Activity; procedure, shortened: as §2
HCT-116 = experiment: Cytotoxicity against human HCT116 cells assessed as cell growth at 0.05 uM by SRB assay; details: read-out: Activity; procedure, shortened: as §2
ACHN = experiment: Cytotoxicity against human ACHN cells assessed as cell growth at 0.005 uM by SRB assay; details: read-out: Activity
RXF 393 [8] = experiment: Cytotoxicity against human RXF393 cells assessed as cell growth at 50 uM by SRB assay; details: read-out: Activity
A498 = experiment: Cytotoxicity against human A498 cells assessed as cell growth at 0.005 uM by SRB assay; details: read-out: Activity
SF-539 = experiment: Cytotoxicity against human SF539 cells assessed as cell growth at 0.005 uM by SRB assay; details: read-out: Activity
RXF 393 [9] = experiment: Cytotoxicity against human RXF393 cells by SRB assay; procedure, shortened: as §1
RPMI-8226 = experiment: Cytotoxicity against human RPMI8226 cells assessed as cell growth at 50 uM by SRB assay; details: read-out: Activity
SW-620 [10] = experiment: Cytotoxicity against human SW620 cells by SRB assay; procedure, shortened: as §1
PC-3 [11] = experiment: Cytotoxicity against human PC3 cells assessed as cell growth at 0.005 uM by SRB assay; details: read-out: Activity
U-251 = experiment: Cytotoxicity against human U251 cells assessed as cell growth at 50 uM by SRB assay; details: read-out: Activity
DU-145 = experiment: Cytotoxicity against human DU145 cells by SRB assay; procedure, shortened: as §2
KM12 = experiment: Cytotoxicity against human KM12 cells assessed as cell growth at 0.5 uM by SRB assay; details: read-out: Activity
SK-MEL-28 = experiment: Cytotoxicity against human SK-MEL-28 cells assessed as cell growth at 0.05 uM by SRB assay; details: read-out: Activity
PC-3 [12] = experiment: Cytotoxicity against human PC3 cells assessed as cell growth at 0.5 uM by SRB assay; details: read-out: Activity
SN12C = experiment: Cytotoxicity against human SN12C cells assessed as cell growth at 0.5 uM by SRB assay; details: read-out: Activity
NCI-H23 = experiment: Cytotoxicity against human NCI-H23 cells assessed as cell growth at 50 uM by SRB assay; details: read-out: Activity
COLO 205 = experiment: Cytotoxicity against human COLO205 cells by SRB assay
MDA-MB-231 [13] = experiment: Cytotoxicity against human MDA-MB-231/ATCC cells by SRB assay; procedure, shortened: as §1
SNB-19 = experiment: Cytotoxicity against human SNB19 cells assessed as cell growth at 5 uM by SRB assay; details: read-out: Activity
SF-295 = experiment: Cytotoxicity against human SF295 cells assessed as cell growth at 0.05 uM by SRB assay; details: read-out: Activity
[14] = read-out: LC50 (the source's name)
[15] = read-out: pLC50 (the source's name) (converted)

COc1cc([C@@H]2c3cc4c(cc3[C@@H](NC(=O)CN3CCN(CCCCCCCCCCN5CCN(CC(=O)N[C@@H]6c7cc8c(cc7[C@@H](c7cc(OC)c(O)c(OC)c7)[C@H]7C(=O)OC[C@@H]76)OCO8)CC5)CC3)[C@H]3COC(=O)[C@H]23)OCO4)cc(OC)c1O
growth at 0.05 µM (NCI-H460): 90% | GI50 (PC-3 [1]; read-out: GI50): 903 nM | CC50 (PC-3 [1]; [14]): 47700 nM | TGI (PC-3 [1]; read-out: TGI): 8940 nM | GI50 (PC-3 [1]; read-out: pGI50 (converted)): 912 nM | CC50 (PC-3 [1]; [15]): 47900 nM | TGI (PC-3 [1]; read-out: pTGI (converted)): 8910 nM | GI50 (LOX IMVI; read-out: GI50): 73.1 nM | GI50 (LOX IMVI; read-out: pGI50 (converted)): 72.4 nM | growth at 0.005 µM (786-0): 97% | growth at 50 µM (OVCAR-3): -50% | GI50 (SR; read-out: GI50): 232 nM | CC50 (SR; [14]): > 50000 nM | TGI (SR; read-out: TGI): 1810 nM | GI50 (SR; read-out: pGI50 (converted)): 229 nM | CC50 (SR; [15]): > 50100 nM | TGI (SR; read-out: pTGI (converted)): 1820 nM | growth at 0.005 µM (NCI-H522 [2]): 97% | GI50 (NCI-H522 [3]; read-out: GI50): 32 nM | CC50 (NCI-H522 [3]; [14]): 4380 nM | TGI (NCI-H522 [3]; read-out: TGI): 797 nM | GI50 (NCI-H522 [3]; read-out: pGI50 (converted)): 32.4 nM | CC50 (NCI-H522 [3]; [15]): 4370 nM | TGI (NCI-H522 [3]; read-out: pTGI (converted)): 794 nM | growth at 0.05 µM (HOP-92): 73% | growth at 50 µM (CAKI-1): -97% | GI50 (SK-MEL-2; read-out: GI50): 3960 nM | CC50 (SK-MEL-2; [14]): 41000 nM | TGI (SK-MEL-2; read-out: TGI): 13900 nM | GI50 (SK-MEL-2; read-out: pGI50 (converted)): 3980 nM | CC50 (SK-MEL-2; [15]): 40700 nM | TGI (SK-MEL-2; read-out: pTGI (converted)): 13800 nM | growth at 0.05 µM [4]: 97% | growth at 0.5 µM (SW-620 [5]): 46% | growth at 0.05 µM (OVCAR-4): 94% | growth at 0.005 µM (MDA-MB-231 [6]): 98% | GI50 (SNB-75; read-out: GI50): 228 nM | CC50 (SNB-75; [14]): > 50000 nM | TGI (SNB-75; read-out: TGI): 2750 nM | GI50 (SNB-75; read-out: pGI50 (converted)): 229 nM | CC50 (SNB-75; [15]): > 50100 nM | TGI (SNB-75; read-out: pTGI (converted)): 2750 nM | growth at 0.005 µM (HCC 2998): 99% | growth at 0.05 µM [7]: 95% | growth at 0.05 µM (HCT-116): 77% | growth at 0.005 µM (ACHN): 100% | growth at 50 µM (RXF 393 [8]): -47% | growth at 0.005 µM (A498): 73% | growth at 0.005 µM (SF-539): 98% | GI50 (RXF 393 [9]; read-out: GI50): 791 nM | CC50 (RXF 393 [9]; [14]): > 50000 nM | TGI (RXF 393 [9]; read-out: TGI): 2380 nM | GI50 (RXF 393 [9]; read-out: pGI50 (converted)): 794 nM | CC50 (RXF 393 [9]; [15]): > 50100 nM | TGI (RXF 393 [9]; read-out: pTGI (converted)): 2400 nM | growth at 50 µM (RPMI-8226): -13% | GI50 (SW-620 [10]; read-out: GI50): 372 nM | CC50 (SW-620 [10]; [14]): 3380 nM | TGI (SW-620 [10]; read-out: TGI): 1330 nM | GI50 (SW-620 [10]; read-out: pGI50 (converted)): 372 nM | CC50 (SW-620 [10]; [15]): 3800 nM | TGI (SW-620 [10]; read-out: pTGI (converted)): 1320 nM | growth at 0.005 µM (PC-3 [11]): 99% | growth at 50 µM (U-251): -79% | GI50 (DU-145; read-out: GI50): 153 nM | CC50 (DU-145; [14]): 14600 nM | TGI (DU-145; read-out: TGI): 2890 nM | GI50 (DU-145; read-out: pGI50 (converted)): 151 nM | CC50 (DU-145; [15]): 14500 nM | TGI (DU-145; read-out: pTGI (converted)): 2880 nM | growth at 0.5 µM (KM12): 74% | growth at 0.05 µM (SK-MEL-28): 100% | growth at 0.5 µM (PC-3 [12]): 61% | growth at 0.5 µM (SN12C): 27% | growth at 50 µM (NCI-H23): -92% | GI50 (COLO 205; read-out: GI50): 906 nM | CC50 (COLO 205; [14]): > 50000 nM | TGI (COLO 205; read-out: TGI): 3520 nM | GI50 (COLO 205; read-out: pGI50 (converted)): 912 nM | CC50 (COLO 205; [15]): > 50100 nM | TGI (COLO 205; read-out: pTGI (converted)): 3550 nM | GI50 (MDA-MB-231 [13]; read-out: GI50): 958 nM | CC50 (MDA-MB-231 [13]; [14]): 18300 nM | TGI (MDA-MB-231 [13]; read-out: TGI): 2280 nM | GI50 (MDA-MB-231 [13]; read-out: pGI50 (converted)): 955 nM | CC50 (MDA-MB-231 [13]; [15]): 18200 nM | TGI (MDA-MB-231 [13]; read-out: pTGI (converted)): 2290 nM | growth at 5 µM (SNB-19): -81% | growth at 0.05 µM (SF-295): 88%
